From ChEMBL document CHEMBL4425193 (Bioorg Med Chem, 2016)
The source made the active and inactive calls. No cut-off for these calls is given here. Positions of bridges follow the written chain, without caps; N, C: chain ends. Non-standard residues stand in square brackets, D forms with d. Residues, ends and D or L forms follow the SMILES beside them. Chains are numbered I, II in the order given. ξ: configuration not given here. Gly(N-piperonyl) = O=C(O)CNCc1ccc2c(c1)OCO2; N(4-MeOBn)Gly = COc1ccc(CNCC(=O)O)cc1; Nrpe = C[C@@H](NCC(=O)O)c1ccccc1; Nlys = NCCCCNCC(=O)O; ξK = NCCCCC(N)C(=O)O

Experiments:
[1] = Displacement of FITC-labeled PPS1D1 from lipid phosphatidylserine assessed as remaining fluorescence at 1 uM incubated for 1 hr by ELISA-like competitive binding assay
Outline: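 Lipid PS in hexane (10 μg/ml) was coated into wells and dried at room temperature. Wells were blocked with 1% BSA/PBS for 1 h, then saturated with 200 nM FITC-PPS1D1 in blocking buffer for 1 h at room temperature and washed. Competitor at 1 μM was added for 1 h. After PBS washes, remaining fluorescence was read at 520 nm.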

HCC4017 [2] = assay: Cytotoxicity against human HCC4017 cells at 0.1 to 100 uM after 1 day by MTS assay; type: functional, cell-based
Outline: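 HCC4017 lung cancer cells were seeded in clear-bottom 96-well plates. On day 2 they were exposed to compound in RPMI with 10% FBS containing 3% BSA, at eight graded concentrations from 0.1 μM to 100 μM, each in triplicate. On day 3 MTS reagent was added and absorbance was read at 490 nm.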

HCC4017 [3] = assay: Cytotoxicity against human HCC4017 cells at 30 uM after 1 day by MTS assay
HCC4017 [4] = assay: Cytotoxicity against human HCC4017 cells at 30 uM after 1 day by MTS assay; type: functional, cell-based
Outline: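 HCC4017 cells were plated in 96-well format. On the second day compound was added in RPMI/10% FBS with 3% BSA, and each concentration was run in triplicate. MTS reagent was added on day 3 and absorbance was read at 490 nm. The absorbance values at the 30 μM treatment were taken for this readout.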

NCI-H460 = assay: Cytotoxicity against human H460 cells after 1 day by MTS assay; type: functional, cell-based; details: NCI-H460, 24 h
HCC4017 [5] = assay: Cytotoxicity against human HCC4017 cells after 1 day by MTS assay; type: functional, cell-based; details: HCC4017, 24 h

| Compound | inhibition [1] | Activity (HCC4017 [2]) | Activity (HCC4017 [3]) | Activity (HCC4017 [4]) | IC50 (NCI-H460) [µM] | IC50 (HCC4017 [5]) [µM] |
| --- | --- | --- | --- | --- | --- | --- |
| C=CCNCC(=O)N(CCOC)CC(=O)N(CC=C)CC(=O)N(CCOC)CC(=O)N(CC=C)CC(=O)NCC(=O)N[C@H](CCCCN)C(=O)N[C@@H](CCSC)C(=O)NCCCCC(NC(=O)[C@H](CCSC)NC(=O)[C@@H](CCCCN)NC(=O)CNC(=O)CN(CC=C)C(=O)CN(CCOC)C(=O)CN(CC=C)C(=O)CN(CCOC)C(=O)CNCC=C)C(N)=O (stereo partly drawn) | inactive | inactive | inactive | inactive |  |  |
| CSCC[C@H](NC(=O)[C@@H](CCCCN)NC(=O)[C@@H](N)CCCCN)C(=O)NCCCCC(NC(=O)[C@H](CCSC)NC(=O)[C@@H](CCCCN)NC(=O)[C@@H](N)CCCCN)C(N)=O (stereo partly drawn) | inactive | inactive |  |  |  |  |
| COCCN(CC(=O)N[C@@H](CCCCN)C(=O)N[C@H](CCCCN)C(=O)N[C@@H](CCSC)C(=O)NCCCCC(NC(=O)[C@H](CCSC)NC(=O)[C@@H](CCCCN)NC(=O)[C@H](CCCCN)NC(=O)CN(CCOC)C(=O)CN(Cc1ccc(OC)cc1)C(=O)CN(C(=O)CN(Cc1ccc2c(c1)OCO2)C(=O)CN[C@H](C)c1ccccc1)[C@H](C)c1ccccc1)C(N)=O)C(=O)CN(Cc1ccc(OC)cc1)C(=O)CN(C(=O)CN(Cc1ccc2c(c1)OCO2)C(=O)CN[C@H](C)c1ccccc1)[C@H](C)c1ccccc1 (stereo partly drawn) |  | Active |  |  |  |  |
| COc1ccc(CN(CC(=O)N(CCCCN)CC(=O)N[C@@H](CCCCN)C(=O)N[C@@H](C)C(=O)N[C@@H](CCSC)C(=O)NCCCCC(NC(=O)[C@H](CCSC)NC(=O)[C@H](C)NC(=O)[C@H](CCCCN)NC(=O)CN(CCCCN)C(=O)CN(Cc2ccc(OC)cc2)C(=O)CN(C(=O)CN(Cc2ccc3c(c2)OCO3)C(=O)CN[C@H](C)c2ccccc2)[C@H](C)c2ccccc2)C(N)=O)C(=O)CN(C(=O)CN(Cc2ccc3c(c2)OCO3)C(=O)CN[C@H](C)c2ccccc2)[C@H](C)c2ccccc2)cc1 (stereo partly drawn) (I: H-[Nrpe][Gly(N-piperonyl)][Nrpe][N(4-MeOBn)Gly][Nlys]KAM[ξK]-NH2 / II: H-[Nrpe][Gly(N-piperonyl)][Nrpe][N(4-MeOBn)Gly][Nlys]KAM; amide I:9-II:C) | inactive |  | inactive | inactive |  |  |
| COc1ccc(CN(CC(=O)N(CCCCN)CC(=O)N[C@@H](CCCCN)C(=O)N[C@H](CCCCN)C(=O)N[C@@H](C)C(=O)NCCCCC(NC(=O)[C@H](C)NC(=O)[C@@H](CCCCN)NC(=O)[C@H](CCCCN)NC(=O)CN(CCCCN)C(=O)CN(Cc2ccc(OC)cc2)C(=O)CN(C(=O)CN(Cc2ccc3c(c2)OCO3)C(=O)CN[C@H](C)c2ccccc2)[C@H](C)c2ccccc2)C(N)=O)C(=O)CN(C(=O)CN(Cc2ccc3c(c2)OCO3)C(=O)CN[C@H](C)c2ccccc2)[C@H](C)c2ccccc2)cc1 (stereo partly drawn) |  |  | Active | Active |  |  |
| C=CCN(CC(=O)N[C@@H](CCCCN)C(=O)N[C@H](CCCCN)C(=O)N[C@@H](CCSC)C(=O)NCCCCC(NC(=O)[C@H](CCSC)NC(=O)[C@@H](CCCCN)NC(=O)[C@H](CCCCN)NC(=O)CN(CC=C)C(=O)CN(Cc1ccc(OC)cc1)C(=O)CN(C(=O)CN(Cc1ccc2c(c1)OCO2)C(=O)CN[C@H](C)c1ccccc1)[C@H](C)c1ccccc1)C(N)=O)C(=O)CN(Cc1ccc(OC)cc1)C(=O)CN(C(=O)CN(Cc1ccc2c(c1)OCO2)C(=O)CN[C@H](C)c1ccccc1)[C@H](C)c1ccccc1 (stereo partly drawn) |  | Active |  |  |  |  |

Now from value to compound, other results behind:

| inhibition [1] | Compound | Activity (HCC4017 [2]) | Activity (HCC4017 [3]) | Activity (HCC4017 [4]) | IC50 (NCI-H460) [µM] | IC50 (HCC4017 [5]) [µM] |
| --- | --- | --- | --- | --- | --- | --- |
| inactive | COc1ccc(CNCC(=O)N(CCCCN)CC(=O)N[C@@H](CCCCN)C(=O)N[C@H](CCCCN)C(=O)N[C@@H](CCSC)C(=O)NCCCCC(NC(=O)[C@H](CCSC)NC(=O)[C@@H](CCCCN)NC(=O)[C@H](CCCCN)NC(=O)CN(CCCCN)C(=O)CNCc2ccc(OC)cc2)C(N)=O)cc1 (stereo partly drawn) | inactive |  |  |  |  |
| inactive | COc1ccc(CN(CC(=O)N(CCCCN)CC(=O)N[C@@H](CCCCN)C(=O)N[C@H](CCCCN)C(=O)N[C@@H](CCSC)C(=O)NCCCCC(NC(=O)[C@H](CCSC)NC(=O)[C@@H](CCCCN)NC(=O)[C@H](CCCCN)NC(=O)CN(CCCCN)C(=O)CN(Cc2ccc(OC)cc2)C(=O)CN(C)C(=O)CN(Cc2ccc3c(c2)OCO3)C(=O)CN[C@H](C)c2ccccc2)C(N)=O)C(=O)CN(C)C(=O)CN(Cc2ccc3c(c2)OCO3)C(=O)CN[C@H](C)c2ccccc2)cc1 (stereo partly drawn) |  | inactive | inactive |  |  |
| inactive | COc1ccc(CN(CC(=O)N(CCCCN)CC(=O)N[C@@H](CCCCN)C(=O)N[C@H](CCCCN)C(=O)N[C@@H](CCSC)C(=O)NCCCCC(NC(=O)[C@H](CCSC)NC(=O)[C@@H](CCCCN)NC(=O)[C@H](CCCCN)NC(=O)CN(CCCCN)C(=O)CN(Cc2ccc(OC)cc2)C(=O)CN(C(=O)CNCc2ccc3c(c2)OCO3)[C@H](C)c2ccccc2)C(N)=O)C(=O)CN(C(=O)CNCc2ccc3c(c2)OCO3)[C@H](C)c2ccccc2)cc1 (stereo partly drawn) | inactive |  |  |  |  |
| inactive | CSCC[C@H](NC(=O)[C@@H](CCCCN)NC(=O)[C@H](CCCCN)NC(=O)CNCCCCN)C(=O)NCCCCC(NC(=O)[C@H](CCSC)NC(=O)[C@@H](CCCCN)NC(=O)[C@H](CCCCN)NC(=O)CNCCCCN)C(N)=O (stereo partly drawn) | inactive |  |  |  |  |
| inactive | CSCC[C@H](NC(=O)[C@@H](CCCCN)NC(=O)[C@H](CCCCN)NC(=O)CN(CCCCN)C(=O)CN(C)C(=O)CN(C(=O)CN(Cc1ccc2c(c1)OCO2)C(=O)CN[C@H](C)c1ccccc1)[C@H](C)c1ccccc1)C(=O)NCCCCC(NC(=O)[C@H](CCSC)NC(=O)[C@@H](CCCCN)NC(=O)[C@H](CCCCN)NC(=O)CN(CCCCN)C(=O)CN(C)C(=O)CN(C(=O)CN(Cc1ccc2c(c1)OCO2)C(=O)CN[C@H](C)c1ccccc1)[C@H](C)c1ccccc1)C(N)=O (stereo partly drawn) |  | inactive | inactive |  |  |
| Active | COc1ccc(CN(CC(=O)N(CCCCN)CC(=O)N[C@@H](CCCCN)C(=O)N[C@H](CCCCN)C(=O)N[C@@H](CCSC)C(=O)NCCCCC(NC(=O)[C@H](CCSC)NC(=O)[C@@H](CCCCN)NC(=O)[C@H](CCCCN)NC(=O)CN(CCCCN)C(=O)CN(Cc2ccc(OC)cc2)C(=O)CN(C(=O)CN(Cc2ccc3c(c2)OCO3)C(=O)CN[C@H](C)c2ccccc2)[C@H](C)c2ccccc2)C(N)=O)C(=O)CN(C(=O)CN(Cc2ccc3c(c2)OCO3)C(=O)CN[C@H](C)c2ccccc2)[C@H](C)c2ccccc2)cc1 (stereo partly drawn) | Active | Active | Active | 5 to 10 | 5 to 10 |
| inactive | COc1ccc(CN(CC(=O)N(CCCCN)CC(=O)N[C@@H](CCCCN)C(=O)N[C@H](CCCCN)C(=O)N[C@@H](CCSC)C(=O)NCCCCC(NC(=O)[C@H](CCSC)NC(=O)[C@@H](CCCCN)NC(=O)[C@H](CCCCN)NC(=O)CN(CCCCN)C(=O)CN(Cc2ccc(OC)cc2)C(=O)CN[C@H](C)c2ccccc2)C(N)=O)C(=O)CN[C@H](C)c2ccccc2)cc1 (stereo partly drawn) | inactive |  |  |  |  |
